Data published in article PMC3313473 (Free radical biology & medicine, 2011).

What was measured:
[1] = test system: primary human skeletal muscle cells (proliferating, differentiating, differentiated); experiment: MTS cell viability assay; type: cell-based; details: 48 h
[2] = test system: primary human myotubes; experiment: Mitochondrial superoxide production, MitoSOX Red flow cytometry; type: cell-based; details: 5 µM, 48 h
[3] = test system: Bax; experiment: Western immunoblot of Bax; type: cell-based, human; details: 5 µM, 48 h
[4] = test system: mitochondrial PTP; details: ref Velho et al. 37; cited from earlier work
[5] = test system: citrate synthase activity in primary human myotubes; experiment: Citrate synthase activity in myotubes; type: cell-based; details: simvastatin-treated myotubes
[6] = test system: primary human skeletal myotubes; experiment: Intracellular ROS generation, DCF-DA staining; type: cell-based; details: simvastatin treated myotubes
[7] = test system: isolated myofibers; details: 50 µM simvastatin; ref Sirvent et al. 29; cited from earlier work
[8] = test system: primary human skeletal myotubes; experiment: TUNEL assessment of apoptotic myonuclei; type: cell-based; details: 5 µM, 48 h
Outline: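 Coverslip-grown myotubes exposed 48 h to test compound or 0.1% DMSO vehicle; fixed in 4% paraformaldehyde/PBS (pH 7.4) 20 min RT, permeabilized with 0.1% Triton X-100 in 0.1% sodium citrate 10 min at 4°C. TdT/fluorescein-dUTP labelling 60 min at 37°C, humidified, dark; DAPI counterstain. DNase I positive and label-only negative controls. Positive myonuclei counted over multiple sections as % of DAPI nuclei.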

[9] = test system: primary human skeletal myotubes; experiment: Morphological imaging and cell counting of myotubes; type: cell-based; details: 5 µM
[10] = test system: Bcl-2; experiment: Western immunoblot of Bcl-2; type: cell-based, human; details: 5 µM, 48 h

| Structure (SMILES) | Effect of mevalonate on simvastatin-induced decrease in cell viability ([1]; differentiating cells, 1 µM simvastatin + 50 µM mevalonate) | Effect of mevalonate on simvastatin-induced decrease in cell viability ([1]; proliferating cells, 5 µM simvastatin + 50 µM mevalonate) | Increase in O2•− generation compared to DMSO control [2] | MitoSOX Red mean fluorescence intensity ([2]; representative histogram) | Bax protein levels higher than control [3] | In vivo and in vitro calcium-dependent mitochondrial PTP opening [4] | Citrate synthase activity [5] | DCF-DA staining compared with control [6] | Maximal ADP-stimulated respiration supported by complex I substrates (glutamate + malate) [7] | IC50 ([1]; Homo sapiens, read-out: IC50 for viability, proliferating cells, 48 h, MTS) | TUNEL-positive nuclei compared with control [8] | Changes in the morphology of myotubes ([9]; 24 h) | Changes in the morphology of myotubes ([9]; 48 h) | Fewer myotubes compared with DMSO-treated controls ([9]; 48 h) | Myotube cell number ([9]; 48 h) | Bcl-2 protein levels greater than DMSO control [10] |
| --- | --- | --- | --- | --- | --- | --- | --- | --- | --- | --- | --- | --- | --- | --- | --- | --- |
| CC(O)(CCO)CC(=O)O (stereo not shown) [mevalonate] | prevented | prevented | – | – | – | – | – | – | – | – | – | – | – | – | – | – |
| CCC(C)(C)C(=O)O[C@H]1C[C@@H](C)C=C2C=C[C@H](C)[C@H](CC[C@@H]3C[C@@H](O)CC(=O)O3)[C@H]21 [simvastatin] | – | – | approximately 44% | 46.1 counts | 53% | increased | 9.89 ± 1.04 µmol/g/min | increased staining | significantly impaired | 5 µM | More TUNEL-positive nuclei | not visible | less dense and atrophied | 22.3% | 0.87 × 10^6 cells/ml | 100% |
